Measurements published in ChEMBL document CHEMBL1141950, “Rapamycin analogs with reduced systemic exposure” (Bioorg Med Chem Lett, 2005).

Experiments:
Rattus norvegicus [1] = species: Rattus norvegicus; assay: Efficacy in T-cell mediated inflammatory response by delayed type hypersensitivity model in Sprague-Dawley rat; assay type: functional
T-cell [2] = assay: Antiproliferative activity in Lewis rat lymph node cells in rat mixed lymphocyte reaction; assay type: functional, cell-based
Outline: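 Rat mixed lymphocyte reaction run serum free: Lewis rat lymph node cells (responders) stimulated by Brown–Norway splenocytes; IC50 reported as mean ± SEM of n determinations.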

T-cell [3] = assay: T-cell antiproliferative activity in human mixed lymphocyte reaction; assay type: functional, cell-based
Outline: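 Human mixed lymphocyte reaction carried out in serum-containing medium; IC50 given as mean ± SEM for n determinations.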

[4] = Half life in male Sprague-Dawley rat administered with 2.5 mg/kg, po; assay type: ADME, organism-based; design: dose 2.5 mg/kg, route oral; conditions: in vivo
Rattus norvegicus [5] = species: Rattus norvegicus; assay: Efficacy in CD4+ T-cell mediated experimental autoimmune encephalomyelitis model in Lewis rat; assay type: functional
Outline: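 Rat EAE induced by subcutaneous injection of homogenized isologous spinal cord in modified complete Freund's adjuvant; value reported with range and n.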

[6] = Half life in human in a multiple dose escalation study; assay type: ADME, organism-based; conditions: in vivo
[7] = Cmax in male Sprague-Dawley rat administered with 2.5 mg/kg, po; assay type: ADME, organism-based; design: dose 2.5 mg/kg, route oral; conditions: in vivo
[8] = Oral bioavailability in male Sprague-Dawley rat administered with 2.5 mg/kg, po; assay type: ADME, organism-based; conditions: in vivo
[9] = AUC in male Sprague-Dawley rat administered with 2.5 mg/kg, po; assay type: ADME, organism-based; design: dose 2.5 mg/kg, route oral; conditions: plasma
[10] = Tmax in male Sprague-Dawley rat administered with 2.5 mg/kg, po; assay type: ADME, organism-based; design: dose 2.5 mg/kg, route oral; conditions: in vivo
Rattus norvegicus [11] = species: Rattus norvegicus; assay: Efficacy in T-cell mediated adjuvant arthritis model in Lewis rat; assay type: functional

half-life [4] [h]	half-life [6] [h]	Cmax [7] [ng/mL]	bioavailability [8] [%]	AUC [9] [ng·h/mL]	Tmax [10] [h]	Structure (SMILES)	ED50 (Rattus norvegicus [1]) [mg/kg]	IC50 (T-cell [2]) [nM]	IC50 (T-cell [3]) [nM]	ED50 (Rattus norvegicus [5]) [mg/kg]	ED50 (Rattus norvegicus [11]) [mg/kg]
–	–	–	–	–	–	CO[C@H]1C[C@@H]2CC[C@@H](C)[C@@](O)(O2)C(=O)C(=O)N2CCCC[C@H]2C(=O)O[C@H]([C@H](C)C[C@@H]2CC[C@H](n3ncnn3)[C@H](OC)C2)CC(=O)[C@H](C)/C=C(\C)[C@@H](O)[C@@H](OC)C(=O)[C@H](C)C[C@H](C)/C=C/C=C/C=C/1C	2	1500	3.3	–	–
33.4	63	50.8	43.2	559	0.5	CO[C@H]1C[C@@H]2CC[C@@H](C)[C@@](O)(O2)C(=O)C(=O)N2CCCC[C@H]2C(=O)O[C@H]([C@H](C)C[C@@H]2CC[C@@H](O)[C@H](OC)C2)CC(=O)[C@H](C)/C=C(\C)[C@@H](O)[C@@H](OC)C(=O)[C@H](C)C[C@H](C)/C=C/C=C/C=C/1C [SIROLIMUS]	0.5	2600	1.6	0.3	0.2
7.9	25	46.7	12.1	163	0.4	CO[C@H]1C[C@@H]2CC[C@@H](C)[C@@](O)(O2)C(=O)C(=O)N2CCCC[C@H]2C(=O)O[C@H]([C@H](C)C[C@@H]2CC[C@H](n3cnnn3)[C@H](OC)C2)CC(=O)[C@H](C)/C=C(\C)[C@@H](O)[C@@H](OC)C(=O)[C@H](C)C[C@H](C)/C=C/C=C/C=C/1C [ZOTAROLIMUS]	1.7	1400	2	1.2	0.7
8.7	–	29.7	6.2	132	0.4	CO[C@H]1C[C@@H]2CC[C@@H](C)[C@@](O)(O2)C(=O)C(=O)N2CCCC[C@H]2C(=O)OC([C@H](C)C[C@@H]2CC[C@@H](OC(=O)N(C)OC)[C@H](OC)C2)CC(=O)[C@H](C)/C=C(\C)[C@@H](O)[C@@H](OC)C(=O)[C@H](C)C[C@H](C)/C=C/C=C/C=C/1C (stereo not given in full)	0.4	2500	5.9	0.5	0.3
